This is an account of results in ChEMBL document CHEMBL4725336, “Anti-cancer potential of (1,2-dihydronaphtho[2,1-b]furan-2-yl)methanone derivatives” (Bioorg Med Chem Lett, 2020).

The nature of series [1]: Cytotoxicity against human WI-38 cells assessed as inhibition of cell proliferation by MTT assay. It is filed as cell-based. The note with it: read-out: LD50 (the source's name). A digest of the protocol:
(§1)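 MTT proliferation assay; cells exposed to compounds across 0-50 μM; LD50 derived from dose-dependent survival. Triple-negative MDA-MB-468, MDA-MB-231 and 4T1, ER+/PR+ MCF-7, and non-cancerous lung fibroblast WI-38 tested.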

The next series deals with MDA-MB-468. The experiment in a line: Antiproliferative activity against human MDA-MB-468 cells assessed as inhibition of cell proliferation by MTT assay. Format: functional. The note with it: read-out: LD50 (the source's name). A digest of the protocol: as §1
In the next series the test system is MCF7. Put plainly: Antiproliferative activity against human MCF7 cells assessed as inhibition of cell proliferation by MTT assay. Format: functional. The note with it: read-out: LD50 (the source's name). An outline of the steps:
as §1

A short description of series [2]: Selectivity index, ratio of LD50 for human WI-38 cells to LD50 for human MCF7 cells assessed as inhibition of cell proliferation by MTT assay. It is filed as toxicity. The note with it: WI-38 cells and MCF7 cells, read-out: Selectivity Index. A digest of the protocol:
(§2)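 MTT proliferation assay on cells treated with 0–50 μM. LD50 was derived for each cell line, and the selectivity index was calculated as WI-38 LD50 divided by cancer-cell LD50.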

The nature of series [3]: Selectivity index, ratio of LD50 for human WI-38 cells to LD50 for human MDA-MB-468 cells assessed as inhibition of cell proliferation by MTT assay. The note with it: WI-38 cells and MDA-MB-468 cells, read-out: Selectivity Index. Format: toxicity. An outline of the steps: as §2

In the case of `O=C(c1ccc(F)cc1)[C@@H]1Cc2c(ccc3ccccc23)O1`, the results for the CC50 (in series [1]; in the series with MDA-MB-468; in the series with MCF7) were 54 µM, 27 µM and 29 µM, respectively. Besides, the selectivity ratio in series [2] came to 1.86; in series [3], 2.

On to `O=C(c1ccccc1)[C@H]1Oc2ccc3ccccc3c2[C@@H]1c1ccc(Cl)cc1`, for which the CC50 in series [1] was found to be 96 µM; in the series with MDA-MB-468, 87 µM; in the series with MCF7 it was 91 µM. For the same molecule, the selectivity ratio in series [2] came to 1.05; in series [3] it was 1.1.

Take `COc1cc([C@@H]2c3cc4c(cc3[C@@H](O[C@@H]3O[C@@H]5CO[C@@H](C)O[C@H]5[C@H](O)[C@H]3O)[C@H]3COC(=O)[C@H]23)OCO4)cc(OC)c1O` [ETOPOSIDE]: the CC50 in series [1] turned out to be 29.6 µM; in the series with MDA-MB-468, 27.9 µM; with MCF7 it was 45.3 µM. Also, the selectivity ratio in series [2] amounted to 0.65; in series [3] it was 1.06.

As to `COc1cc([C@H]2c3c(ccc4ccccc34)O[C@@H]2C(=O)c2ccccc2)cc(OC)c1OC`, the CC50 in series [1] was 128 µM; in the series with MDA-MB-468 it was 88 µM; with MCF7, 86 µM. Further, the selectivity ratio in series [2] stood at 1.49; in series [3], 1.45.

Regarding `O=C(c1ccccc1)[C@@H]1Cc2c(ccc3cc(Br)ccc23)O1`, the CC50 in series [1] came to 73 µM; in the series with MDA-MB-468, 32 µM; with MCF7, 54 µM. The selectivity ratio in series [2] is 1.35; in series [3], 2.28.

`O=C(c1ccco1)[C@@H]1Cc2c(ccc3ccccc23)O1`: the CC50 in series [1] was 51 µM; with MDA-MB-468, 34 µM; in the series with MCF7, 37 µM. Besides, the selectivity ratio in series [2] is 1.38; in series [3], 1.5.

As to `N#Cc1ccc(C(=O)[C@H]2Oc3ccc4ccccc4c3[C@@H]2c2ccc3ccccc3c2)cc1`, the CC50 in series [1] was 88 µM; in the series on MDA-MB-468 it was 54 µM; in the series with MCF7 it was 57 µM. The selectivity ratio in series [2] was determined as 1.54; in series [3], 1.63.

For `O=C(c1ccccc1)[C@H]1Oc2ccc3ccccc3c2[C@@H]1c1ccc2ccccc2c1`, the CC50 in series [1] came out at 59 µM; in the series on MDA-MB-468, 23 µM; in the series on MCF7 it was 28 µM. Further, the selectivity ratio in series [2] worked out at 2.1; in series [3], 2.56.

`C[C@H]1c2c(ccc3ccccc23)O[C@@H]1C(=O)c1ccccc1`: the CC50 was 64 µM in series [1], 34 µM in the series with MDA-MB-468 and 38 µM in the series with MCF7. For the same molecule, the selectivity ratio was 1.68 in series [2] and 1.88 in series [3].

On to `COc1ccc([C@H]2c3c(ccc4ccccc34)O[C@@H]2C(=O)c2ccccc2)cc1`, for which the CC50 was found to be 83 µM in series [1], 118 µM with MDA-MB-468 and 84 µM in the series with MCF7. Moreover, the selectivity ratio is 0.98 in series [2] and 0.7 in series [3].

As to `O=C(c1ccco1)[C@H]1Oc2ccc3cc(Br)ccc3c2[C@@H]1c1ccccc1`, the CC50 worked out at 92 µM in series [1], 68 µM with MDA-MB-468 and 72 µM in the series with MCF7. The values for the selectivity ratio in series [2] and in series [3] were 1.28 and 1.35, respectively.

Take `Cc1ccc([C@H]2c3c(ccc4ccccc34)O[C@@H]2C(=O)c2ccccc2)cc1`: the CC50 turned out to be 72 µM in series [1], 63 µM with MDA-MB-468 and 71 µM with MCF7. Moreover, the selectivity ratio in series [2] worked out at 1.01; in series [3], 1.14.

Take `N#Cc1ccc([C@H]2c3c(ccc4ccccc34)O[C@@H]2C(=O)c2ccccc2)cc1`: the figures for the CC50 (in series [1]; in the series on MDA-MB-468; in the series on MCF7) were 72 µM, 53 µM and 51 µM, respectively. In addition, the values for the selectivity ratio in series [2] and in series [3] were 1.41 and 1.35, respectively.

Turning to `O=C(c1ccccc1)[C@H]1Oc2ccc3ccccc3c2[C@@H]1C1CCCCC1`, the figures for the CC50 (in series [1]; in the series on MDA-MB-468; in the series on MCF7) were 74 µM, 46 µM and 42 µM, respectively. Further, the selectivity ratio came out at 1.76 in series [2] and 1.6 in series [3].
